High-throughput results as filed in PubChem BioAssay.
STAT3 blocker: STAT3 signaling inhibition; U3A cells, IL-6 STAT3-luciferase reporter, luminescence; host cell line lacks STAT1; inhibition, % at 5.5 µM; actives 0.89% (n = 190,000); AID 862;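 active = inhibition above the mean inhibition across all screened compounds plus 3 SD, cut at about 44% in these data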;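 note: 0% = DMSO only wells and 100% = 100 µM nifuroxazide control wells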
NF-kB neuron act: compounds increasing NF-kB expression in human neuronal cells; NF-kB reporter expression; stronger effect = higher value; fold change at 12.5 µM; actives 1.6% (n = 190,000); in the data active = fold change above about 3.3
STAT1 inh: STAT1 signaling inhibition. inhibition, % at 5.5 µM. AID 920. NIH 3T3 STAT1-luciferase reporter, IFN-gamma, luminescence. actives 0.35% (n = 200,000);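 active = inhibition above a set limit, the mean inhibition across all tested compounds plus 3 SD, cut at about 34% in these data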;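 note: 0% = IFN-gamma with DMSO and 100% = IFN-gamma with 300 µM nifuroxazide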
STAT1 act: increases IFN-gamma driven STAT1 reporter signal. NIH 3T3 STAT1-luciferase reporter, luminescence; 100% = IFN-gamma alone, no compound. activation (% of control), % at 5.5 µM. actives 2.6% (n = 200,000);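 active = activation above the screen-wide mean activation plus 3 SD, cut at about 130% in these data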;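 note: raw ratio to IFN-gamma control signal so 100% means no change and 0% no light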
STAT3 act: activators of IL-6 induced STAT3 signaling. AID 871. actives 0.91% (n = 190,000). activation (% of control), % at 5.6 µM. U3A cells, IL-6 STAT3-luciferase reporter, luminescence; 100% = signal with IL-6 EC80 alone;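 active = activation above the screen-wide mean of compound activation plus 3 SD, cut at about 130% in these data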;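 note: 0% = background luminescence of wells with medium and substrate only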
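Test system: STAT3-luciferase reporter U3A cells; Detection: reporter luminescence signal; Times: 1 h compound pre-exposure, 6 h IL-6 stimulation, 37 °C; Benchmarks: IL-6-only high control; Also added: IL-6 stimulus at 33 ng/mL final.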
APP 5'UTR act: APP 5'UTR luciferase reporter activation; SH-SY5Y APP 5'UTR luciferase reporter, luminescence; zero percent = DMSO vehicle wells; AID 1276; activation, % at 2 µM; actives 1% (n = 190,000);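 active = activation above a set limit, based on mean plus 3 SD of controls, cut at about 140% in these data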
* marks the source's active call; other numbers are inactive results; . = not tested or not shown. In the library only some 4.9% were active in any assay of this set; here they are far more common.

SMILES | STAT3 blocker | NF-kB neuron act | STAT1 inh | STAT1 act | STAT3 act | APP 5'UTR act
CC(=O)Nc1ccc(-c2csc(Nc3cc(C)ccn3)n2)cc1 | 24 | 1.1 | -44 | 140* | 88 | 41
Cc1nn(-c2ccccc2C(=O)O)c(=O)c2ccccc12 | 8 | 1.1 | 8 | 93 | 97 | 15
CCOc1cc(/C=N/NC(N)=S)cc(Br)c1OCc1ccccc1C | -1 | 1.1 | -6 | 105 | 106 | 19
Cn1ncc(N=Cc2ccc([N+](=O)[O-])cc2)c1C(=O)Nc1ccccc1 | 21 | 0.98 | -5 | 104 | 90 | -6
CCCCOc1ccc(C(=O)N/N=C/c2ccc(OCCN3CCCCC3)c(OC)c2)cc1 | 1 | 0.57 | 2 | 99 | 101 | 9
CC1(C)CC(=O)C2=C(C1)N=C1SCCC(=O)N1C2c1cccc([N+](=O)[O-])c1 (configuration not stated) | 13 | 1.1 | -1 | 100 | 96 | -6
COc1cccc(/C=C/C(=O)c2ccc[nH]2)c1 | -10 | 6.6* | -30 | 128 | 106 | 201*
COc1ccc(Cl)cc1-c1nc(-c2ccc(NC(=O)c3cccs3)cc2)no1 | -8 | 1.6 | -33 | 129* | 109 | 39
CCc1sc(C(=O)NCCc2ccc(S(N)(=O)=O)cc2)cc1Br | 8 | 1.1 | -3 | 100 | 95 | 2
C=CCN1C(=O)/C(=C/C=C2/N(CC)c3ccc(S(=O)(=O)N(C)C)cc3N2CC)SC1=S | 16 | 1 | 0 | 99 | 93 | -11
CCOC(=O)c1cccc(NC(=O)Nc2ccc(OCC)cc2)c1 | 53* | 1.7 | 65* | 38 | 59 | 16
C/C(=N/NC(=O)c1ccoc1C)c1ccc(NC(=O)C2CCCC2)cc1 | 15 | 1.2 | -40 | 136* | 89 | 161*
Cc1ccc(C(=O)CSc2ncnc3ccccc23)o1 | -1 | 3 | -67 | 159* | 105 | 98
O=C(Nc1ccc2nsnc2c1)C1CC1 | 16 | 0.97 | -6 | 104 | 88 | -2
O=C(NCc1ccccn1)C(=O)N/N=C/c1ccc2c(c1)OCO2 | 0 | 1.5 | -18 | 115 | 103 | 16
CC1Cc2cc(/C(O)=C3/C(=O)C(=O)N(CCCn4ccnc4)C3c3ccncc3)ccc2O1 (configuration not stated) | 4 | 1 | 2 | 97 | 105 | 12
COc1ccc(NC(=O)C(CC(C)C)NC(=O)C2CCCCC2)c(OC)c1 (configuration not stated) | 8 | 0.99 | 0 | 100 | 104 | -3
Cc1cccc(NC(=O)c2cnc3scc(C)n3c2=O)c1 | -14 | 3.1 | -32 | 129* | 120 | 2
CCC(C)C(=O)N1CCc2cc(-c3csc(N)n3)ccc21 (configuration not stated) | 28 | 2 | -35 | 132* | 81 | 86
N#Cc1ccc(-c2ccccc2)nc1SCC(=O)c1cccc(Cl)c1 | 21 | 1.1 | -3 | 103 | 91 | -9
O=C(C1CCN(S(=O)(=O)c2cccs2)CC1)N(c1ccccn1)C1CCCCC1 | 4 | 1.1 | -5 | 102 | 105 | 24
O=C(NNC(=O)c1c(F)cccc1F)c1ccccc1-n1cccc1 | 2 | 1.1 | -2 | 100 | 104 | -15
O=C(C1CC1)N1CCN(S(=O)(=O)c2ccc3c(c2)OCCO3)CC1 | 4 | 1.1 | 5 | 95 | 98 | -16
CCCn1cnc2cc(NC(=O)c3cccs3)ccc21 | -5 | . | -45 | 138* | 109 | 97
CC1CCc2c(sc3ncn(CCO)c(=O)c23)C1 (configuration not stated) | -19 | 2.1 | -42 | 138* | 117 | 88
SMILES | STAT3 blocker | NF-kB neuron act | STAT1 inh | STAT1 act | STAT3 act | APP 5'UTR act
O=C(NC(=S)Nc1nc2ccc(F)cc2s1)c1ccco1 | -69 | 0.84 | -32 | 130* | 157* | 107
NC(=O)c1ccccc1N/C=C/C(=O)c1ccco1 | 2 | 1.5 | -36 | 134* | 101 | 78
Fc1c(F)c(F)c(N/N=C/c2c[nH]c3ccccc23)c(F)c1F | -19 | 13* | 16 | 86 | 111 | -8
Fc1ccc(-n2ncc3c(SCc4cccnc4)ncnc32)cc1 | 29 | 3.4* | -19 | 118 | 77 | 90
COc1ccc(C(=O)Nc2ccc(N3CCN(C(=O)C(C)C)CC3)cc2)cc1[N+](=O)[O-] | 4 | 0.98 | 4 | 96 | 93 | -11
Cc1ccccc1NC(=S)NNC(=O)c1csc2c1CCC(C)C2 (configuration not stated) | 30 | 0.46 | 8 | 93 | 78 | 180*
O=C1N=C(N2CCOCC2)S/C1=C1\C(=O)N(Cc2ccccc2)c2ccccc21 | -2 | 1.4 | -3 | 102 | 107 | 380*
CSc1cccc(NC(=O)c2ccccn2)c1 | 16 | 2.6 | -49 | 142* | 90 | 90
Nc1cc2nc[nH]c2cc1N | -11 | 1.6 | -25 | 123 | 115 | 163*
O=C(Nc1ccc(N2CCOCC2)c(Cl)c1)c1ccc(Br)o1 | 3 | 1.6 | -43 | 140* | 101 | 125
COc1ccc(CC(=O)OCC(=O)Nc2ccc(C(=O)Nc3ccc(OC)cc3)cc2)cc1 | 7 | 1.1 | -14 | 110 | 99 | 1
COc1ccc(COc2cc(-c3cccc(OC)c3)nc3ccc(NC(=O)C(C)C)cc23)cc1 | 1 | 0.72 | 3 | 97 | 97 | -14
C=C(C)C1CC=C(C)/C(=N/NC(=O)c2cccs2)C1 (configuration not stated) | -3 | 3.2 | -33 | 129* | 101 | 63
COc1cc([N+](=O)[O-])cc2sc(NC(=O)c3c(F)cccc3F)nc12 | 17 | 1.2 | -6 | 104 | 93 | 14
O=C1CC(c2ccccc2)Sc2ccccc2N1 (configuration not stated) | -36 | 0.77 | -17 | 116 | 135* | -9
CCN(CC)S(=O)(=O)c1ccc(N2CCOCC2)c(NC(=O)CC23CC4CC(CC(Br)(C4)C2)C3)c1 | -5 | 1.3 | 8 | 93 | 105 | 37
O=S1(=O)N=C(Nc2ccc(O)cc2)c2ccccc21 | 4 | 1.1 | 2 | 96 | 99 | 27
CCCCCC(=O)N/N=C/c1ccc(N(C)C)cc1 | -19 | 1.9 | -38 | 134* | 120 | 17
CC(=O)Nc1ccccc1C(=O)C(=O)Nc1ccc(C)c(C)c1 | 16 | 1.2 | -32 | 128 | 86 | 81
Cn1c(SCc2ccc(F)cc2)nnc1-c1ccccn1 | 4 | 2.3 | -44 | 140* | 101 | 71
CS(=O)(=O)N(CCC#N)Cc1ccco1 | 12 | 1.2 | -1 | 101 | 100 | 17
COc1ccc(N/C=C2\CCc3ccccc3C2=O)cc1 | 90* | 1.8 | 76* | 28 | 25 | 156*
CCOc1ccc(-c2noc(-c3cccnc3)n2)cc1OC | 10 | 1.1 | -29 | 127 | 94 | 4
Nc1ccc(N2CCN(c3ccc(F)cc3)CC2)cc1 | 30 | 3 | 3 | 96 | 78 | -10
Cc1ccccc1Oc1nc2ccccn2c(=O)c1/C=C(\C#N)C(=O)Nc1c(C)n(C)n(-c2ccccc2)c1=O | -3 | 4.6* | -7 | 106 | 105 | 2
